Assay results from ChEMBL document CHEMBL4364314, “Design, synthesis and biological evaluation of 6-deoxy O-spiroketal C-arylglucosides as novel renal sodium-dependent glucose cotransporter 2 (SGLT2) inhibitors for the treatment of type 2 diabetes” (Eur J Med Chem, 2019).

Experiments:
[1] = target: T1, Sodium/glucose cotransporter 1 (Homo sapiens, UniProt P13866); experiment: Inhibition of human full length SGLT1 expressed in NIH3T3 cells measured after 1 hr in presence of [14C]-methyl-alpha -D-glucopyranoside by scintillation counter method; format: cell-based
T1 sequence (P13866 whole entry): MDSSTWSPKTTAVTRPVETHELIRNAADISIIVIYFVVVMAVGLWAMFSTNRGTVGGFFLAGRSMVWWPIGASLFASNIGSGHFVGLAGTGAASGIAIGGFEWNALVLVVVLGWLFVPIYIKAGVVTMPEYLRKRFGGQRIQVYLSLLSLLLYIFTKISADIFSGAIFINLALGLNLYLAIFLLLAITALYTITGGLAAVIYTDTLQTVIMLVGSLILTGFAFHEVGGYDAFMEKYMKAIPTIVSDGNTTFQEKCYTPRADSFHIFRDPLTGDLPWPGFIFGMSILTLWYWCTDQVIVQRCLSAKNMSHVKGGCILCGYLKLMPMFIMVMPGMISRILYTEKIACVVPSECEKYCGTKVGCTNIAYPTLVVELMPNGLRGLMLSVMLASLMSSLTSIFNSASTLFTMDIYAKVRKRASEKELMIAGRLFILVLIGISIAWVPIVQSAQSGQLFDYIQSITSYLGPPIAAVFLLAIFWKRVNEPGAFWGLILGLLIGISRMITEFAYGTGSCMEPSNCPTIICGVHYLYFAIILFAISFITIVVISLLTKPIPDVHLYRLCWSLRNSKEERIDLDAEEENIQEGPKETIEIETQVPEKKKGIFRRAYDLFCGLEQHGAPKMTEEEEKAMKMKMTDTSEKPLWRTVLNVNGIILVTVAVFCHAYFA
Procedure, shortened: (§1)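 Stable NIH3T3 lines from retroviral transduction of full-length hSGLT1 or hSGLT2 (pBABE-puro, 8 µg/mL polybrene, puromycin 2 µg/mL selection for 2 weeks). Cells plated 2 days ahead, 2 mmol/L sodium butyrate added day 2. Read by scintillation counting. Compound-free buffer served as negative control, sodium-free N-methyl-glucamine buffer as blank.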

[2] = target: T2, Sodium/glucose cotransporter 2 (Homo sapiens, UniProt P31639); experiment: Inhibition of human full length SGLT2 expressed in NIH3T3 cells measured after 1 hr in presence of [14C]-methyl-alpha -D-glucopyranoside by scintillation counter method; format: cell-based; procedure, shortened: as §1
T2 sequence (P31639 whole entry): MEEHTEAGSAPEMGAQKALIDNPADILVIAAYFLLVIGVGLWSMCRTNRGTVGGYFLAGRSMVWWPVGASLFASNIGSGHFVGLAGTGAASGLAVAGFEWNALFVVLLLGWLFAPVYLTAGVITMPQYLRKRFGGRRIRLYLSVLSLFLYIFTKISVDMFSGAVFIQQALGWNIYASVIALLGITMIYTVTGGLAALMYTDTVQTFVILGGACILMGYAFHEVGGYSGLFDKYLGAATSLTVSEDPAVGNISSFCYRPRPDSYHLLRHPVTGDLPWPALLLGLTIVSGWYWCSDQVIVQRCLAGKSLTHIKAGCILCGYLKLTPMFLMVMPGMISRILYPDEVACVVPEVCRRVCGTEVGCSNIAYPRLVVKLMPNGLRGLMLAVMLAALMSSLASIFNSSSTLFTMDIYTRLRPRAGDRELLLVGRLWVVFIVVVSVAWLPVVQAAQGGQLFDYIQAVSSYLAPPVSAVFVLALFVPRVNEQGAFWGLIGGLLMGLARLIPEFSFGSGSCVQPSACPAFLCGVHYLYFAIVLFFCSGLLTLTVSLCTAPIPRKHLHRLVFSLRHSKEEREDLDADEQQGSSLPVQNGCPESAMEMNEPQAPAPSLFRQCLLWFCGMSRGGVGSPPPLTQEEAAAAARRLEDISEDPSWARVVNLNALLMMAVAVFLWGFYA

Homo sapiens = species: Homo sapiens; experiment: Selectivity ratio of IC50 for human full length SGLT1 to IC50 for human full length SGLT2
Procedure, shortened: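 Ratio of IC50 at hSGLT1 to IC50 at hSGLT2, both from the [14C]methyl-α-D-glucopyranoside uptake assay in stably transfected NIH3T3 cells.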

[3] = target: T3, Sodium/glucose cotransporter 2 (Homo sapiens) (UniProt P31639); experiment: Binding affinity to human SGLT2 assessed as dissociation half-life
T3 sequence (whole entry): T2 sequence (P31639 whole entry)

Mus musculus [4] = experiment: Effect on urinary volume in C57BL/6J mouse at 1 mg/kg, po administered as single dose measured after 24 hrs (reference value: 1.24 +/- 0.45 mL); format: ADME, organism-based; conditions: in vivo
Mus musculus [5] = experiment: Effect on urine glucose concentration in C57BL/6J mouse at 1 mg/kg, po administered as single dose measured after 24 hrs by glucose oxidase method (reference value: 0.74 +/- 0.14 mmol/L); format: functional
Mus musculus [6] = experiment: Effect on urine glucose excretion in C57BL/6J mouse at 1 mg/kg, po administered as single dose measured after 24 hrs assessed per 100 grams (reference value: 0.84 +/- 0.40 mg ); format: functional
Rattus norvegicus [7] = experiment: Effect on urinary volume in Sprague-Dawley rat at 1 mg/kg, po administered as single dose measured after 24 hrs (reference value: 24.17 +/- 7.11 mL); format: ADME, organism-based; conditions: in vivo
Rattus norvegicus [8] = experiment: Effect on urine glucose concentration in Sprague-Dawley rat at 1 mg/kg, po administered as single dose measured after 24 hrs by glucose oxidase method (reference value: 0.28 +/- 0.16 mmol/L); format: functional
Rattus norvegicus [9] = experiment: Effect on urine glucose excretion in Sprague-Dawley rat 1 mg/kg, po administered as single dose measured after 24 hrs assessed per 100 grams (reference value: 0.51 +/- 0.40 mg); format: functional

Structure (SMILES)	IC50 [1] [nM]	IC50 [2] [nM]	Ratio IC50 (Homo sapiens)	further results
CCCOCCc1ccc(Cc2cc3c(cc2Cl)CO[C@]32O[C@H](C)[C@@H](O)[C@H](O)[C@H]2O)s1	5000	42.3	117	–
C[C@H]1O[C@]2(OCc3ccc(Cc4cc5ccccc5s4)cc32)[C@H](O)[C@@H](O)[C@@H]1O	–	> 100	–	–
Cc1ccc(Cc2cc3c(cc2Cl)CO[C@]32O[C@H](C)[C@@H](O)[C@H](O)[C@H]2O)s1	400	8.5	46	–
C[C@H]1O[C@]2(OCc3ccc(Cc4ccc(-c5ccccn5)s4)cc32)[C@H](O)[C@@H](O)[C@@H]1O	–	> 100	–	–
Cc1ccc(Cc2ccc3c(c2)[C@]2(OC3)O[C@H](C)[C@@H](O)[C@H](O)[C@H]2O)s1	–	> 100	–	–
C[C@H]1O[C@]2(OCc3ccc(Cc4cc5ccccc5o4)cc32)[C@H](O)[C@@H](O)[C@@H]1O	–	> 100	–	–
C[C@H]1O[C@]2(OCc3cc(Cl)c(Cc4ccc(Cl)s4)cc32)[C@H](O)[C@@H](O)[C@@H]1O	500	15.9	30	–
CCc1ccc(Cc2ccc3c(c2)[C@]2(OC3)O[C@H](C)[C@@H](O)[C@H](O)[C@H]2O)cc1	–	–	351	–
C[C@H]1O[C@]2(OCc3ccc(Cc4ccc5ccccc5c4)cc32)[C@H](O)[C@@H](O)[C@@H]1O	–	> 100	–	–
C[C@H]1O[C@]2(OCc3ccc(Cc4ccc(Cl)s4)cc32)[C@H](O)[C@@H](O)[C@@H]1O	–	> 100	–	–
C[C@H]1O[C@]2(OCc3cc(Cl)c(Cc4cc5ccccc5s4)cc32)[C@H](O)[C@@H](O)[C@@H]1O	2000	–	81	–
CCc1ccc(Cc2ccc3c(c2)[C@]2(OC3)O[C@H](C)[C@@H](O)[C@H](O)[C@H]2O)s1	–	> 100	–	–
Cc1ccc(Cc2ccc3c(c2)[C@]2(OC3)O[C@H](C)[C@@H](O)[C@H](O)[C@H]2O)cc1	–	> 100	–	–
COCCc1ccc(Cc2cc3c(cc2Cl)CO[C@]32O[C@H](C)[C@@H](O)[C@H](O)[C@H]2O)s1	4700	69.4	68	–
CCc1ccc(Cc2cc3c(cc2Cl)CO[C@]32O[C@H](C)[C@@H](O)[C@H](O)[C@H]2O)cc1	400	–	13	–
CCCc1ccc(Cc2ccc3c(c2)[C@]2(OC3)O[C@H](C)[C@@H](O)[C@H](O)[C@H]2O)cc1	–	> 100	–	–
CCc1ccc(Cc2cc3c(cc2F)CO[C@]32O[C@H](C)[C@@H](O)[C@H](O)[C@H]2O)s1	–	26.2	988	–

Structure (SMILES)	IC50 [1] [nM]	IC50 [2] [nM]	Ratio IC50 (Homo sapiens)	further results
CCCc1ccc(Cc2ccc3c(c2)[C@]2(OC3)O[C@H](C)[C@@H](O)[C@H](O)[C@H]2O)s1	–	> 100	–	–
C[C@H]1O[C@]2(OCc3cc(Cl)c(Cc4ccc(C=O)s4)cc32)[C@H](O)[C@@H](O)[C@@H]1O	3600	51.3	70	–
OC[C@H]1O[C@@H](c2ccc(Cl)c(Cc3ccc(O[C@H]4CCOC4)cc3)c2)[C@H](O)[C@@H](O)[C@@H]1O	–	–	–	T1/2 [3]: 1 h
CCOc1ccc(Cc2cc([C@@H]3S[C@H](CO)[C@@H](O)[C@H](O)[C@H]3O)c(OC)cc2C)cc1	–	–	–	T1/2 [3]: 7 h
C[C@H]1O[C@]2(OCc3ccc(Cc4ccc(-c5ccccc5)s4)cc32)[C@H](O)[C@@H](O)[C@@H]1O	–	> 100	–	–
CCOCCc1ccc(Cc2cc3c(cc2Cl)CO[C@]32O[C@H](C)[C@@H](O)[C@H](O)[C@H]2O)s1	4800	67.5	71	–
CCc1ccc(Cc2ccc3c(c2)[C@]2(OC3)O[C@H](CO)[C@@H](O)[C@H](O)[C@H]2O)cc1.O [TOFOGLIFLOZIN]	–	–	–	Activity (Mus musculus [4]): 1.3 mL; Activity (Mus musculus [5]): 56.27 mmol/L; Activity (Mus musculus [6]): 48.85 mg; Activity (Rattus norvegicus [7]): 26.5 mL; Activity (Rattus norvegicus [8]): 43.67 mmol/L; Activity (Rattus norvegicus [9]): 73.68 mg
COc1ccc(Cc2ccc3c(c2)[C@]2(OC3)O[C@H](C)[C@@H](O)[C@H](O)[C@H]2O)cc1	–	> 100	–	–
C[C@H]1O[C@]2(OCc3ccc(Cc4ccc(-c5ccc(F)cc5)s4)cc32)[C@H](O)[C@@H](O)[C@@H]1O	–	> 100	–	–
C[C@H]1O[C@]2(OCc3cc(Cl)c(Cc4ccc(-c5ccc(F)cc5)s4)cc32)[C@H](O)[C@@H](O)[C@@H]1O	–	> 100	–	–
CCOc1ccc(Cc2ccc3c(c2)[C@]2(OC3)O[C@H](C)[C@@H](O)[C@H](O)[C@H]2O)cc1	–	> 100	–	–
COC(=O)Cc1ccc(Cc2cc3c(cc2Cl)CO[C@]32O[C@H](C)[C@@H](O)[C@H](O)[C@H]2O)s1	6400	42.4	151	–
C[C@H]1O[C@]2(OCc3cc(Cl)c(Cc4ccc(CO)s4)cc32)[C@H](O)[C@@H](O)[C@@H]1O	2200	47.2	47	–
CC(C)c1ccc(Cc2ccc3c(c2)[C@]2(OC3)O[C@H](C)[C@@H](O)[C@H](O)[C@H]2O)cc1	–	> 100	–	–
CCOc1ccc(Cc2cc3c(cc2Cl)CO[C@]32O[C@H](C)[C@@H](O)[C@H](O)[C@H]2O)cc1	500	8.8	60	–
COC(=O)c1ccc(Cc2cc3c(cc2Cl)CO[C@]32O[C@H](C)[C@@H](O)[C@H](O)[C@H]2O)s1	3000	51.5	58	–
